# In ChEMBL document CHEMBL4513216, “Probing the Open Global Health Chemical Diversity Library for Multistage-Active Starting Points for Next-Generation Antimalarials” (ACS Infect Dis, 2020):
# Experiment: Toxicity liver stage against HepG2, at 10uM
# Assay type: cell-based
# Design: test concentration 10 uM, cell line HepG2-A16-CD81EGFP
# Conditions: human, HepG2-A16-CD81EGFP cells; read-out: INHIBITION
# Method in brief: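 Uninfected HepG2-A16-CD81EGFP cells, 3 × 10^3 per well, 1536-well, plated on prespotted compound at 10 μM final, parasite-free screening media added to match infected plates; puromycin 10 μM positive, DMSO 0.5% negative; run in parallel with 48 h PbLuc assay at 37 °C, 5% CO2; viability by CellTiter-Glo luminescence, normalized to controls.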
row,Compound,cytotoxicity at 10 µM [%]
1,CC(=O)N(C)Cc1ccccc1NC(=O)c1cnn(C)c1C,2.31
2,CC(C)(C)CNC1(Cc2cc(C(C)(C)O)on2)COC1,-6.11
3,CNC(=O)c1ccccc1-c1ccc(S(C)(=O)=O)cc1,-2.07
4,CCOC(=O)CNC(=O)C1OC(c2ccccc2)=NN1C(C)=O (configuration not stated),0.53
5,COc1ccccc1CNc1c(N2CCN(C(C)=O)CC2)c(=O)c1=O,-0.707
6,COCCNC(=O)c1cc(-c2ccc3c(c2)CCO3)n[nH]1,0.843
7,Cc1cc(C(=O)N2CCC3(CC2)C(=O)NCCN3CC(C)C)c(C)o1,9.61
8,CS(=O)(=O)N[C@H]1COC[C@@H]2CN(Cc3ccco3)C[C@@H]21,9.12
9,O=C(NCC1CC1)C1CN(Cc2cccs2)Cc2ccnn2C1 (configuration not stated),-3.94
10,O=C(c1cccnc1)N1CCN(CC2CC2)c2ncccc2C1,2
11,CC(C)n1[nH]c(=O)c2c1NC(=O)CC2c1ccncc1 (configuration not stated),-4.66
12,O=C(Cn1nc2c(cc1=O)CCCC2)N[C@@H](C(=O)O)c1ccccc1,5.76
13,CC(=O)c1cccc(NC(=O)COc2c(C)n(C)ccc2=O)c1,2.45
14,O=C(CSC1=NS(=O)(=O)c2cc(F)ccc2N1)c1ccc(Cl)cc1,10.3
15,CS(=O)(=O)N1Cc2nccn2CC(Cn2ncccc2=O)C1 (configuration not stated),-2.04
16,Cc1csc([C@@H]2C[C@@H]3CCN(C(=O)c4ccnnc4)C[C@H]3O2)n1,4.49
17,CCn1cc(Cn2cc(Cl)c(N)n2)c(C)n1,-6.56
18,Cn1cc(Br)c(C(=O)NCCCn2cc(Cl)cn2)n1,-1.49
19,COCc1nc(N(C)C)ncc1C(=O)Nc1ccc(Cl)cc1,0.474
20,Cc1noc(C)c1-c1nc(C2CCCN(CCC(N)=O)C2)ccc1CO (configuration not stated),-2.66
21,CCS(=O)(=O)N1C[C@@H](O)[C@H](Oc2cccc(F)c2)C1,-3.65

row,Compound,cytotoxicity at 10 µM [%]
1,CS(=O)(=O)N1C[C@@H](O)[C@H](N2CCN(c3ccccc3)CC2)C1,20.3
2,CC(=O)N1CCC(C(=O)N2CCCC(Cc3cccc(C)n3)C2)CC1 (configuration not stated),-18.6
3,Cc1ccc(=O)n(CC2(O)CCN(Cc3c(F)cccc3F)CC2)n1,-17.6
4,CCOCCSc1nnc(Cc2ccccc2F)o1,8.45
5,Cc1cncc(NCc2ccccc2N2CCOCC2)c1,6.02
6,COc1ccc(NC(=O)c2cccc(OC)c2OC)cc1,18.5
7,COc1cccc(COCC(=O)NC2CCN(CC(N)=O)CC2)c1,-8.47
8,CNC(=O)C1CCCCN1C(=O)c1csc(-c2ccc(C)o2)n1 (configuration not stated),7.55
9,Cc1ccc(F)c2c1N(C(=O)Cc1c(C)nn(C)c1C)CCC2,12.7
10,CNC(=O)Cc1noc(-c2cc3c(s2)CCC(C)C3)n1 (configuration not stated),4.75
11,O=C(NC1CCS(=O)(=O)C1)c1ccccc1SCc1cscn1 (configuration not stated),-1.53
12,CC1CN(C(=O)Nc2cc(C(F)(F)F)c[nH]c2=O)CC(C)(C)O1 (configuration not stated),8.96
13,CCc1ccc(S(=O)(=O)N2CCCn3ncnc32)s1,-0.908
14,COc1ccc2c(c1)CCCC2CC(=O)O (configuration not stated),-2.74
15,O=C(c1ccc(CN2CC(n3cccn3)C2)cc1)N1CCCC1,9.56
16,CCc1nc2n(n1)CC(NCCc1cccs1)CC2 (configuration not stated),-13
17,Cn1ccnc1CN1CCN(c2ncnc3ccsc23)CC1,-7.95
18,CN(Cc1cnn(C)c1)C(=O)Cc1ccc2c(c1)OCCO2,2.45
19,CC1CCCN(Cc2ccc(CNC(=O)NCc3ccon3)cc2)C1 (configuration not stated),-10
20,Cn1cnc(S(=O)(=O)Nc2cc(C(N)=O)ccc2Cl)c1,3.86
21,CNC(=O)CN1CCC(NC2CSCCc3ccccc32)CC1 (configuration not stated),-4.28

row,Compound,cytotoxicity at 10 µM [%]
1,O=C(CCNC(=O)c1sccc1-c1ccccc1)NC1CCS(=O)(=O)C1 (configuration not stated),1.9
2,CCN(CC(=O)NC)S(=O)(=O)N1CCCCC1,1.29
3,CC(=O)NCCNC(=O)c1cccc(Cn2nc(C)cc2C)c1,-10.3
4,CC(C)c1nn(C)c(N2CCOCC2)c1CNCc1nncn1C,5.59
5,CC(C)n1cc(S(=O)(=O)NCCc2nnc3ccccn23)cn1,7.07
6,Cn1cnnc1CNC(=O)C1CCCN(Cc2cccc(F)c2)C1 (configuration not stated),5.49
7,Cc1ccc(CCNC(=O)NCCCC(N)=O)c(C)c1,5.71
8,CCC(Nc1nnnn1-c1ccccc1)C(=O)Nc1ccccc1C (configuration not stated),-13.1
9,CC(c1nnc(-c2cccs2)o1)N1CCc2cncnc2C1 (configuration not stated),6.37
10,CC(C)(C)CCN1CCN(c2snc(Cl)c2C#N)CC1,38.1
11,Nc1cc2c(nn1)CCN(C(=O)c1cccnc1Oc1ccccc1)C2,-11.6
12,CCc1cc(CNC(=O)N2Cc3ccccc3N(C)CC2C)on1 (configuration not stated),4.38
13,NC(=O)C1CCCN1Cc1cccc(NC(=O)c2ccsc2)c1 (configuration not stated),16.3
14,COCCc1noc(CN(C)C2CCCN(c3ccc(C)nn3)C2)n1 (configuration not stated),19.3
15,CCNC(=O)CN1CCCN(C(=O)C2CCCc3[nH]ncc32)CC1 (configuration not stated),4
16,CCCC(C)C(=O)NCc1cn2cc(Br)ccc2n1 (configuration not stated),-6.6
17,C[C@H]1C[C@H]2CN(C(=O)CCc3ccccc3)CC[C@H]2O1,-75.6
18,CCOCc1nc2c(c(N3CC=CC3)n1)CCN(Cc1ccco1)CC2,-3.81
19,Cc1ncsc1CCN(C)C(=O)c1ccc(CN2CCCCC2)cc1,-4.38
20,Cc1nnsc1C(=O)N1CCCC(c2nccn2Cc2cscn2)C1 (configuration not stated),2.62
21,O=C1CC[C@H]2CN(c3ncc(F)cn3)CC[C@H]2N1CCc1ccccn1,4.83

row,Compound,cytotoxicity at 10 µM [%]
1,O=C(c1cccc(C2CCNC2)c1)N1CCC(c2ccncc2)CC1 (configuration not stated),-1.12
2,CCN(CC)C(=O)Cn1cc(-c2nc(-c3ccccc3C)no2)nn1,-2.46
3,CC(C)(CNC(=O)c1ccco1)CNC(=O)c1ccco1,-3.97
4,Cc1nnc(SCC(=O)NCC(c2ccccc2Cl)N(C)C)s1 (configuration not stated),2.67
5,O=C(COc1cccc(Cl)c1)N1CCOCC(O)(CN2CCCC2)C1 (configuration not stated),-4.68
6,COc1nccnc1-c1cccc(-c2ccn(CC3COCCO3)n2)c1 (configuration not stated),-3.65
7,CN(C)S(=O)(=O)N1CCCCC1CCc1ccc(O)cc1 (configuration not stated),4.32
8,CC(=O)c1cn(CC(=O)N2CCCC(O)(CO)C2)c2ccccc12 (configuration not stated),-4.87
9,NC1CCCc2c1cnn2-c1cc(F)cc(F)c1 (configuration not stated),6.54
10,CCN1CCCC1CNC(=O)c1cc(COc2cccc(F)c2)[nH]n1 (configuration not stated),-5.96
11,COc1cccc([C@@H]2CCN(Cc3ccc4ccccc4n3)C[C@H]2O)c1,-16.5
12,Cc1oc(C(=O)O)cc1S(=O)(=O)Nc1ccc(Br)cc1Cl,-5.09
13,O=C(c1cc2c(s1)CCC2)N1CCCC1Cn1cccn1 (configuration not stated),-3.12
14,C=C1c2ccccc2C(=O)N1CCC(=O)N1CCNC(=O)C1,-4.12
15,O=C(Nc1ccccc1F)C1=NOC2(CCNCC2)C1,2.93
16,Cn1cc(CN2CCO[C@@H]3CN(Cc4ccoc4)C[C@@H]3C2)cn1,2.14
17,COCc1nn(C(C)C)c2c1CCN(Cc1ccccn1)C2,8.04
18,CO[C@H]1CCN(S(=O)(=O)N(C)C)[C@@H]2CN(Cc3cccnc3)C[C@H]12,11.9
19,CCC(=O)N1C[C@@H]2CCN(c3cnccn3)C[C@@H]2C1,-13.2
